# From the M2OR odorant receptor database
# Changes are numbered by the printed parent chain.
# Tests used:
# Conditions in all cases: stereoisomer not certain
# [1] = molecular target: T1, OR11H2 (Homo sapiens) (UniProt Q8NH07)
# T1 sequence (whole entry): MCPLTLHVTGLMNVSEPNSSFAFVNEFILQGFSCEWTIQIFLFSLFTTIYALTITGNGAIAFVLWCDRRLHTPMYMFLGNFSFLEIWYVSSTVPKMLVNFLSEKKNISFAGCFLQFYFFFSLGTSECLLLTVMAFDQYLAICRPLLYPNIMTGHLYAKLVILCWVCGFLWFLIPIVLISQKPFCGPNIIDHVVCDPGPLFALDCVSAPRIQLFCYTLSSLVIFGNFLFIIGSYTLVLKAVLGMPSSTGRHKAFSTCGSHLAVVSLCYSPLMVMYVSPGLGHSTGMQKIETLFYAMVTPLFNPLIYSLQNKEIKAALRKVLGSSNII
# Procedure, shortened: (§1)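 Transient luciferase assays in mammalian cell lines were common, though methods varied by source. The values come from published papers and their supplementary material, with extra details from the original authors when needed. Responsive refers to a measured signal the original authors judged statistically different from baseline, and non-responsive (inactive) to the remainder.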
# [2] = molecular target: T2, OR11H4 (Homo sapiens) (UniProt Q8NGC9)
# T2 sequence (whole entry): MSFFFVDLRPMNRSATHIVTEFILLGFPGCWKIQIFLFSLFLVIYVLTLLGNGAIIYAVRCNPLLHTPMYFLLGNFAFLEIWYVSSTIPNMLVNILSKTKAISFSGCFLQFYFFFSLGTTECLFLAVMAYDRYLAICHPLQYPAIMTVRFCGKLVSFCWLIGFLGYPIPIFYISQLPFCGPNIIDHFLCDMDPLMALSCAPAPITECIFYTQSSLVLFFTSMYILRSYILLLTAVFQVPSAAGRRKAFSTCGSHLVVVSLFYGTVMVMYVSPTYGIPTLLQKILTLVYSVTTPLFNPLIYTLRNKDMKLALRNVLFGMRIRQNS
# Procedure, shortened: as §1
# [3] = molecular target: T3, OR11H6 (Homo sapiens) (UniProt Q8NGC7)
# T3 sequence (whole entry): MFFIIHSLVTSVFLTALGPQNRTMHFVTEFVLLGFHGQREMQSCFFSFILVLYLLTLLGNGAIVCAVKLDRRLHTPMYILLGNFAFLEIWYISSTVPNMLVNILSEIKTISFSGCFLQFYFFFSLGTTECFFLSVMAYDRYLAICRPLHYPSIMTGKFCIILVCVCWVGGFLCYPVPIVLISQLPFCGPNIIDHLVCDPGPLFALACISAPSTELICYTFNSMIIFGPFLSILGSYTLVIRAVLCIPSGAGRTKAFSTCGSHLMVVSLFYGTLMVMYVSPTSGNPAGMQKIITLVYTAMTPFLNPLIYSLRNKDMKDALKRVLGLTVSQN
# Procedure, shortened: as §1
# [4] = molecular target: T4, OR11L1 (Homo sapiens) (UniProt Q8NGX0)
# T4 sequence (whole entry): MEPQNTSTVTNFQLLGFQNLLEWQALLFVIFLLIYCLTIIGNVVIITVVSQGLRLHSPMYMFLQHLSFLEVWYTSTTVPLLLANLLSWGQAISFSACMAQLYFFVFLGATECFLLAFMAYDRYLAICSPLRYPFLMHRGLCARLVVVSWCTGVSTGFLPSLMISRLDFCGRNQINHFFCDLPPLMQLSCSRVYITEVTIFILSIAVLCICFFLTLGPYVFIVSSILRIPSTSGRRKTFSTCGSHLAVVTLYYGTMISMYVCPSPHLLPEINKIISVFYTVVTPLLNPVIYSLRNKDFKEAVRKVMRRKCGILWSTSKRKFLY
# Procedure, shortened: as §1
# [5] = molecular target: T5, OR12D2 (Homo sapiens) (UniProt P58182)
# T5 sequence (whole entry): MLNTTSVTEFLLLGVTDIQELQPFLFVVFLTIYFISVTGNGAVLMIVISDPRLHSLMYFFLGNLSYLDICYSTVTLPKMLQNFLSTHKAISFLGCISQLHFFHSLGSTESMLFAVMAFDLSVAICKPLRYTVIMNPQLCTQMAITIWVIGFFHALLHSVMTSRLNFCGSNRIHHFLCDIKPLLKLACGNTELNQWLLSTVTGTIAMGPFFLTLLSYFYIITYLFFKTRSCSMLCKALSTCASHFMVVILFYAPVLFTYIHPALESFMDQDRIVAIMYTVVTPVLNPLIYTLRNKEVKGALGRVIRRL
# Procedure, shortened: as §1
# [6] = molecular target: T6, OR12D3 (Homo sapiens) (UniProt Q9UGF7)
# T6 sequence (whole entry): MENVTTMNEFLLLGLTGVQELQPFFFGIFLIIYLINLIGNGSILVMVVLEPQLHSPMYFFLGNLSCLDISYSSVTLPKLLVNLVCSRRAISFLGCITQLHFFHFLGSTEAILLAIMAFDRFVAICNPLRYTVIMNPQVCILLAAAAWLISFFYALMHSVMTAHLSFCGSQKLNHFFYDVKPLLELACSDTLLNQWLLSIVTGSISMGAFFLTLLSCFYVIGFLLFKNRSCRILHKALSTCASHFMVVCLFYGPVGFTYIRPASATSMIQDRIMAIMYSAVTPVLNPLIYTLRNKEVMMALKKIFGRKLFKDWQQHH
# Procedure, shortened: as §1
# [7] = molecular target: T7, OR13A1 (Homo sapiens) (UniProt Q8NGR1)
# T7 sequence (whole entry): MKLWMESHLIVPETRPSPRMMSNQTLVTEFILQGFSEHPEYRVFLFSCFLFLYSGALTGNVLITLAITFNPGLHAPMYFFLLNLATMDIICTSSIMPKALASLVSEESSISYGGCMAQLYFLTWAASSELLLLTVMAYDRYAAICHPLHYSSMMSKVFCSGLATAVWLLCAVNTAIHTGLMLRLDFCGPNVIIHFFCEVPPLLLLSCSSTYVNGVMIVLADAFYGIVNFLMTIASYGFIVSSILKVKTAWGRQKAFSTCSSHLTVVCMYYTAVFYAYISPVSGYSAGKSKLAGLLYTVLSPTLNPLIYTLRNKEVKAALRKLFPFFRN
# Procedure, shortened: as §1
# [8] = molecular target: T8, OR13C2 (Homo sapiens) (UniProt Q8NGS9)
# T8 sequence (whole entry): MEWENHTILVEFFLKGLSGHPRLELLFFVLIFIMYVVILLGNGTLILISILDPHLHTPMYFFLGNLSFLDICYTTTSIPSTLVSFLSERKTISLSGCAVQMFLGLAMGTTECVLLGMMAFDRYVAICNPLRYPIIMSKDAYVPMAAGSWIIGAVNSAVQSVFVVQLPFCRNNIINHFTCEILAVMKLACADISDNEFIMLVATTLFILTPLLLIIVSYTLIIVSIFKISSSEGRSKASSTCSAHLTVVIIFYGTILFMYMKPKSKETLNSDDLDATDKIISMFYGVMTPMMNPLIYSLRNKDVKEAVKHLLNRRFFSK
# Procedure, shortened: as §1
# [9] = molecular target: T9, OR13C3 (Homo sapiens) (UniProt Q8NGS6)
# T9 sequence (whole entry): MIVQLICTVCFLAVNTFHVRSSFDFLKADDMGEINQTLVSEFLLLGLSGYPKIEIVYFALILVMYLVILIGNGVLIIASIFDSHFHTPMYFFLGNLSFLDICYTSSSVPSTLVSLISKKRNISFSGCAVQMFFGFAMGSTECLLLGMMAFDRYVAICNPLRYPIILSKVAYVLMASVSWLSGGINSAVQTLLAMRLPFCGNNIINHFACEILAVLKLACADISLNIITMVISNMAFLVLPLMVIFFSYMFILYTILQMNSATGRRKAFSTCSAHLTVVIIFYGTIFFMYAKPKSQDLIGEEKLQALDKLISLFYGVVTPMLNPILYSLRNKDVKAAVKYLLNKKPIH
# Procedure, shortened: as §1
# [10] = molecular target: T10, OR13C4 (Homo sapiens) (UniProt Q8NGS5)
# T10 sequence (whole entry): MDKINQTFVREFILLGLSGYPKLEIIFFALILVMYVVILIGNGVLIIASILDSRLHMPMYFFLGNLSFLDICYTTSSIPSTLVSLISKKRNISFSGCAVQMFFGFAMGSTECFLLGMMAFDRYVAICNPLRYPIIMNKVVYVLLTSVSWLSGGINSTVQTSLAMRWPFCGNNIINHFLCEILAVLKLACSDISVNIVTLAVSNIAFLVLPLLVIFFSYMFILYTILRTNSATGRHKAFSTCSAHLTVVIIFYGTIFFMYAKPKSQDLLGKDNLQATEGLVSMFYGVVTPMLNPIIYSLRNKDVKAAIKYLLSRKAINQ
# Procedure, shortened: as §1
# [11] = molecular target: T11, OR13C5 (Homo sapiens) (UniProt Q8NGS8)
# T11 sequence (whole entry): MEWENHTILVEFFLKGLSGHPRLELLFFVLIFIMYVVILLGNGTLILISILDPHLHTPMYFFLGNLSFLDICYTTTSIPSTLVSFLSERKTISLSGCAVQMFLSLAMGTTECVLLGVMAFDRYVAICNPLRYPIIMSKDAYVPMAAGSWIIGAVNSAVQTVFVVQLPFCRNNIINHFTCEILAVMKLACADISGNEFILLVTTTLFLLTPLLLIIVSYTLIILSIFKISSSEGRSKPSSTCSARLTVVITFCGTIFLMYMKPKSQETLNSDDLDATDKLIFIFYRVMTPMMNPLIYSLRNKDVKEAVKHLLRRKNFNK
# Procedure, shortened: as §1
# [12] = molecular target: T12, OR13C8 (Homo sapiens) (UniProt Q8NGS7)
# T12 sequence (whole entry): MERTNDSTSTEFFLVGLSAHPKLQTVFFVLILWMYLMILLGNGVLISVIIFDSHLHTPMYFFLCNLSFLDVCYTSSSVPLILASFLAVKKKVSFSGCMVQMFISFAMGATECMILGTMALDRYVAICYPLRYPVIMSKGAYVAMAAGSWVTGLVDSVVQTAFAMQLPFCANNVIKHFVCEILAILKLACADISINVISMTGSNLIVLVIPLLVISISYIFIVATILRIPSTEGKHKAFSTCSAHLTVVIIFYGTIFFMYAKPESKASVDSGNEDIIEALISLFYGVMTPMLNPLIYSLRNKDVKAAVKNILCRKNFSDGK
# Procedure, shortened: as §1
# [13] = molecular target: T13, OR13C9 (Homo sapiens) (UniProt Q8NGT0)
# T13 sequence (whole entry): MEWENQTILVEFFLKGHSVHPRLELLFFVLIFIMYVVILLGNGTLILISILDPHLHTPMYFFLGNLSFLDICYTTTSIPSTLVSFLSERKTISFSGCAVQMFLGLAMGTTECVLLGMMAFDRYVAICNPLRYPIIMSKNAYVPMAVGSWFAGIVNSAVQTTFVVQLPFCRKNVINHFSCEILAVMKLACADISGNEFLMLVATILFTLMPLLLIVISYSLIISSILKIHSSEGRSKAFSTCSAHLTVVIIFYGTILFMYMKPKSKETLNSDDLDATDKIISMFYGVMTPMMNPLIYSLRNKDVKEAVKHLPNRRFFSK
# Procedure, shortened: as §1
# [14] = molecular target: T14, OR13D1 (Homo sapiens) (UniProt Q8NGV5)
# T14 sequence (whole entry): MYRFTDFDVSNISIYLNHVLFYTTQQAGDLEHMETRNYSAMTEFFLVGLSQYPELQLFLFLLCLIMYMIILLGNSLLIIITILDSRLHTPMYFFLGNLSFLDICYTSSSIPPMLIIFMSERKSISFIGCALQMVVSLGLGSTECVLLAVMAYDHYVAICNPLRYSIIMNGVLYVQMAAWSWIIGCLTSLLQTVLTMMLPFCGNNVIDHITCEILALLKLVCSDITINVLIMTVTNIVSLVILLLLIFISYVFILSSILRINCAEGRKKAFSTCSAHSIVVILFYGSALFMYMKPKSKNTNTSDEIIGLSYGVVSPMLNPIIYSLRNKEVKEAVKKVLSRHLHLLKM
# Procedure, shortened: as §1
# [15] = molecular target: T15, OR13F1 (Homo sapiens) (UniProt Q8NGS4)
# T15 sequence (whole entry): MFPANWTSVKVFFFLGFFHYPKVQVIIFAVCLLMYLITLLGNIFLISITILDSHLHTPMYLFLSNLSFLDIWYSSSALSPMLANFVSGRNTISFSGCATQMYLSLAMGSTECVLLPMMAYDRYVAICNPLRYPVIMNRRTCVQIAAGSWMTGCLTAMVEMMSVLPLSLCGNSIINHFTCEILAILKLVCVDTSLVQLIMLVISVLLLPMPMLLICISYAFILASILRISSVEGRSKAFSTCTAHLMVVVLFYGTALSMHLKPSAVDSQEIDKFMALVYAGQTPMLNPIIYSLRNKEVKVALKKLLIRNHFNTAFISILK
# Procedure, shortened: as §1
# [16] = molecular target: T16, OR13G1 (Homo sapiens) (UniProt Q8NGZ3)
# T16 sequence (whole entry): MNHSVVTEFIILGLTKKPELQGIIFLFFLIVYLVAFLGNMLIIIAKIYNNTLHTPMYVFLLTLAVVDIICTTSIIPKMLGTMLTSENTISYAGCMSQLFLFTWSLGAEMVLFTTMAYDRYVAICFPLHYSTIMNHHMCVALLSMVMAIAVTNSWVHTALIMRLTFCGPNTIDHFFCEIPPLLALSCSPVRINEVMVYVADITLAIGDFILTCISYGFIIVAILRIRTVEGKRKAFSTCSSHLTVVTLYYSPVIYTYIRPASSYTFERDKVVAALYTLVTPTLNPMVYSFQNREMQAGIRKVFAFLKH
# Procedure, shortened: as §1
# [17] = molecular target: T17, OR11H12 (Homo sapiens) (UniProt B2RN74)
# T17 sequence (whole entry): T1 sequence (whole entry) with H7Q, S33T, I49T, R68W, Y156C, K181M, L199R, P269S
# Procedure, shortened: as §1
# 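Also: active if original authors judged signal statistically different from baseline.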
SMILES,odorant receptor agonist call [1],odorant receptor agonist call [2],odorant receptor agonist call [3],odorant receptor agonist call [4],odorant receptor agonist call [5],odorant receptor agonist call [6],odorant receptor agonist call [7],odorant receptor agonist call [8],odorant receptor agonist call [9],odorant receptor agonist call [10],odorant receptor agonist call [11],odorant receptor agonist call [12],odorant receptor agonist call [13],odorant receptor agonist call [14],odorant receptor agonist call [15],odorant receptor agonist call [16],odorant receptor agonist call [17]
CCCCC(S)C(C)CO (stereo not drawn),inactive,inactive,inactive,inactive,inactive,inactive,inactive,inactive,inactive,inactive,inactive,inactive,inactive,inactive,inactive,inactive,
CCC1OC(C)=C(O)C1=O (stereo not drawn),inactive,inactive,inactive,inactive,inactive,inactive,inactive,inactive,inactive,inactive,inactive,inactive,inactive,inactive,inactive,inactive,inactive
O=c1ccc2ccccc2o1,,,,,,,,,,,,,,,,,active
CC1=C(O)C(=O)OC1C (stereo not drawn),inactive,inactive,inactive,inactive,inactive,inactive,inactive,inactive,inactive,inactive,inactive,inactive,inactive,inactive,inactive,inactive,inactive
CCC(S)C(C)CO (stereo not drawn),inactive,inactive,inactive,inactive,inactive,inactive,inactive,inactive,inactive,inactive,inactive,inactive,inactive,inactive,inactive,inactive,
O=C1CCOc2ccccc21,,,,,,,,,,,,,,,,,inactive
